Reference: ChEMBL document CHEMBL3763085, “Optimization of tetrahydronaphthalene inhibitors of Raf with selectivity over hERG” (Bioorg Med Chem Lett, 2016)

Experiments:
Type in all cases: ADME, organism-based
[1] = Oral bioavailability in Sprague-Dawley rat at 10 mg/kg; conditions: in vivo
Procedure, shortened: (§1)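 Male SD rats were dosed orally at 10 mg/kg in 10% 2-hydroxypropyl-beta-cyclodextrin.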

[2] = Volume of distribution at steady state in Sprague-Dawley rat at 1 mg/kg, iv; conditions: in vivo, read-out: Vdss
Procedure, shortened: (§2)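 Male SD rats received 1 mg/kg intravenously. The vehicle was 10% 2-hydroxypropyl-beta-cyclodextrin or ethanol/PEG400/N,N-dimethylacetamide/water 1:4:1:4 (by volume), depending on compound. Plasma clearance (L/h/kg) and steady-state volume of distribution (L/kg) were derived.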

[3] = Plasma clearance in Sprague-Dawley rat at 1 mg/kg, iv; procedure, shortened: as §2
[4] = AUC in Sprague-Dawley rat at 10 mg/kg, po; conditions: in vivo; procedure, shortened: as §1

| Structure (SMILES) | bioavailability [1] [%] | Vd [2] [L/kg] | clearance [3] [mL/min/kg] | AUC [4] [µM·h] |
| --- | --- | --- | --- | --- |
| Cl.Cn1cc(-c2cc(C(=O)N[C@@H]3CCc4ccc(Oc5ccnc6c5CCC(=O)N6)cc4C3)cc(C(F)(F)F)c2)cn1 | 54 | 0.41 | 1.33 | 126 |
| CN(C)Cc1cc(C(=O)N[C@@H]2CCc3ccc(Oc4ccnc5c4CCC(=O)N5)cc3C2)cc(C(F)(F)F)c1.Cl.Cl | 100 | 0.75 | 3.83 | 98.6 |
